Results reported in ChEMBL document CHEMBL4351014, “Bis(het)aryl-1,2,3-triazole quinuclidines as α7 nicotinic acetylcholine receptor ligands: Synthesis, structure affinity relationships, agonism activity, [18F]-radiolabeling and PET study in rats” (Eur J Med Chem, 2019).
Activity calls are given as the source filed them. The rule behind the calls is not given here.

Assays:
[1] = molecular target: Neuronal acetylcholine receptor; alpha4/beta2 (Homo sapiens, UniProt P17787+P43681); assay: Displacement of [3H]cytisine from human recombinant alpha4beta2 nAChR incubated for 120 mins by radiometric scintillation analysis; assay type: protein-complex assay
Neuronal acetylcholine receptor; alpha4/beta2, sequence (P17787 whole entry): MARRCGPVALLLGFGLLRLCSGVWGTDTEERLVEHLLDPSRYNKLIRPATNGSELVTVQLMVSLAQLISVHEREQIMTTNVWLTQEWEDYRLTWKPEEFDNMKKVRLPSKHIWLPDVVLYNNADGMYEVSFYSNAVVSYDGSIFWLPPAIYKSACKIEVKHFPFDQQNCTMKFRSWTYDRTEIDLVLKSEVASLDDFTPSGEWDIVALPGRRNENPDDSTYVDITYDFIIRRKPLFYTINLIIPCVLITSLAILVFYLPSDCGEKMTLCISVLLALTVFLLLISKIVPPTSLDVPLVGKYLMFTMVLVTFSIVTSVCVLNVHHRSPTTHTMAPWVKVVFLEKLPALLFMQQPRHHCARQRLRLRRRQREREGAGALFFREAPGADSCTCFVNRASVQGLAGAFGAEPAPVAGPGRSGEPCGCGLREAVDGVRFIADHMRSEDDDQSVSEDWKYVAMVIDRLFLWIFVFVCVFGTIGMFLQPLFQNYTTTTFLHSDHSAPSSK
Neuronal acetylcholine receptor; alpha4/beta2, sequence (P43681 whole entry): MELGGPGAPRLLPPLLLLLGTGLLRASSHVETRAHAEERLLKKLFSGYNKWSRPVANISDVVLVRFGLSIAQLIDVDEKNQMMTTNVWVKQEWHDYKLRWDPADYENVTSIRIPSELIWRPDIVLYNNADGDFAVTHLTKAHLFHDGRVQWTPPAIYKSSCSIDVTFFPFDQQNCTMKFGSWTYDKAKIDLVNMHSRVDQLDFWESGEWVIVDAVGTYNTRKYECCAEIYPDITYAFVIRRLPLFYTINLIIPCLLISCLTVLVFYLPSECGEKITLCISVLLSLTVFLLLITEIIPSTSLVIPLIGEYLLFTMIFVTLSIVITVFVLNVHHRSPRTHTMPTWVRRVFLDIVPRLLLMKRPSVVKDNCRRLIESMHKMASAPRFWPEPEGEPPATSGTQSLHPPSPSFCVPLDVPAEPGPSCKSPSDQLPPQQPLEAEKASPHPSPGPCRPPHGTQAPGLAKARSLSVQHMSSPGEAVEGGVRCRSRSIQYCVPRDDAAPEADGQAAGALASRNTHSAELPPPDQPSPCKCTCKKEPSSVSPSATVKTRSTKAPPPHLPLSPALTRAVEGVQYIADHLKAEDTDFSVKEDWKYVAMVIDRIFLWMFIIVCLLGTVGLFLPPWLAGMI

[2] = molecular target: Neuronal acetylcholine receptor subunit alpha-7 (Homo sapiens) (UniProt P36544); assay: Agonist activity at alpha7 nAChR in human SH-SY5Y cells assessed as release of intracellular calcium at 3 nM preincubated for 20 mins with alpha7 nAChR antagonist alpha-bungarotoxin and for 1 min with alpha7 nAChR PAM PNU120596 prior to compound addition by Fluo-3 AM staining-based fluorescence spectral scanning multimode reader analysis; assay type: cell-based
Neuronal acetylcholine receptor subunit alpha-7 (Homo sapiens), sequence (P36544 whole entry): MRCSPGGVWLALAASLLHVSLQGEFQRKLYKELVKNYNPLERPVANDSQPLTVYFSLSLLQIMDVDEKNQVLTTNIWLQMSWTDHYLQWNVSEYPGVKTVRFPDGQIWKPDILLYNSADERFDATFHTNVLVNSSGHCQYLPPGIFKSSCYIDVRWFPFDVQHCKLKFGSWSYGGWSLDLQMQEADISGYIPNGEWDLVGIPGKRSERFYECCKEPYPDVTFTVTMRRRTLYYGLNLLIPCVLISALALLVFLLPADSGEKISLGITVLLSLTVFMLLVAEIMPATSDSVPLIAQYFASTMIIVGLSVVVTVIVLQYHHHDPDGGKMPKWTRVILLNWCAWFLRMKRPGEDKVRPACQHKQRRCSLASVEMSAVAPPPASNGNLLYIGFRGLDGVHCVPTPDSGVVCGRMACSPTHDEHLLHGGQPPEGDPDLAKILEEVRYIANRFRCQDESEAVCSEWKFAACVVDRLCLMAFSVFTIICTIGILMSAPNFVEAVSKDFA
In short: (§1)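 Differentiated SH-SY5Y cells loaded with fluo-3 AM as above, then preincubated 20 min at r.t. in Tyrode's solution with 100 nM α-bungarotoxin. PNU-120596 added 1 min before test agent or 3 mM choline. Fluorescence read at Ex 506/Em 526 nm, response expressed as % of (Fmax−Fmin) from 0.3% Triton X-100 then 100 mM MnCl2. 5 experiments in duplicate, mean ± SEM.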

[3] = molecular target: Neuronal acetylcholine receptor subunit alpha-7 (Homo sapiens) (UniProt P36544); assay: Agonist activity at alpha7 nAChR in human SH-SY5Y cells assessed as increase in intracellular calcium release at 3 nM preincubated for 1 min with alpha7 nAchR PAM PNU120596 prior to compound addition by Fluo-3 AM staining-based fluorescence spectral scanning multimode reader analysis relative to choline; assay type: cell-based
In short: (§2)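 SH-SY5Y (ATCC) grown in MEM/F12 1:1 with 10% heat-inactivated FBS, differentiated with 10 μM retinoic acid for 7 days. Cells loaded with 10 μM fluo-3 AM plus 0.02% Pluronic F127 for 1 h at r.t. in the dark, then preincubated 20 min at r.t. in Tyrode's solution with vehicle. PNU-120596 added in the last minute. Fluorescence read at Ex 506/Em 526 nm, normalised to Triton (Fmax) and MnCl2 (Fmin). 5 experiments in duplicate, mean ± SEM.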

[4] = system: SH-SY5Y; assay: Cytotoxicity against human SH-SY5Y cells assessed as cell viability at 0.003 to 3 uM incubated for 48 hrs by MTS assay; assay type: cell-based
In short: (§3)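 Retinoic acid-differentiated SH-SY5Y cells exposed for 48 h to 10, 100 and 1000 × Ki of each agent. MTS added for 3 h, absorbance read at 490 nm. Viability given as % of vehicle-treated cells. 4 independent experiments in triplicate, mean ± SEM.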

[5] = molecular target: T1, 5-hydroxytryptamine receptor 3A (Homo sapiens, UniProt P46098); assay: Displacement of [3H]BRL 43694 from human 5HT3R by radioligand displacement assay
T1 sequence (P46098 whole entry): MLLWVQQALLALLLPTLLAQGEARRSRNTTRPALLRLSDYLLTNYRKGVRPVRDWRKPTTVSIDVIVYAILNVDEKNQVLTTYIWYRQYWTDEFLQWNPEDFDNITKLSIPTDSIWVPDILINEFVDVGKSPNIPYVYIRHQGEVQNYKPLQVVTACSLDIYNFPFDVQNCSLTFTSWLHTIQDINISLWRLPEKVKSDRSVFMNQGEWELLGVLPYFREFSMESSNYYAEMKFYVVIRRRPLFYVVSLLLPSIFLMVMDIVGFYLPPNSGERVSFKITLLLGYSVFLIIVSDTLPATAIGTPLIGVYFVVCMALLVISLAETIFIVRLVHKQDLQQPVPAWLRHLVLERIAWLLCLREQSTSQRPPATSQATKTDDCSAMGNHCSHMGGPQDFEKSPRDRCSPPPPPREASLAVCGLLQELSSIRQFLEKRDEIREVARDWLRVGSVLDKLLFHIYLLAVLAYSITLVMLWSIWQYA

[6] = molecular target: Neuronal acetylcholine receptor subunit alpha-7 (Rattus norvegicus, UniProt Q05941); assay: Displacement of [125I]-alpha-bungarotoxin from alpha7 nAChR in Wistar rat brain membrane incubated for 3 hrs by gamma counting analysis; assay type: cell membranes
Neuronal acetylcholine receptor subunit alpha-7, sequence (Q05941 whole entry): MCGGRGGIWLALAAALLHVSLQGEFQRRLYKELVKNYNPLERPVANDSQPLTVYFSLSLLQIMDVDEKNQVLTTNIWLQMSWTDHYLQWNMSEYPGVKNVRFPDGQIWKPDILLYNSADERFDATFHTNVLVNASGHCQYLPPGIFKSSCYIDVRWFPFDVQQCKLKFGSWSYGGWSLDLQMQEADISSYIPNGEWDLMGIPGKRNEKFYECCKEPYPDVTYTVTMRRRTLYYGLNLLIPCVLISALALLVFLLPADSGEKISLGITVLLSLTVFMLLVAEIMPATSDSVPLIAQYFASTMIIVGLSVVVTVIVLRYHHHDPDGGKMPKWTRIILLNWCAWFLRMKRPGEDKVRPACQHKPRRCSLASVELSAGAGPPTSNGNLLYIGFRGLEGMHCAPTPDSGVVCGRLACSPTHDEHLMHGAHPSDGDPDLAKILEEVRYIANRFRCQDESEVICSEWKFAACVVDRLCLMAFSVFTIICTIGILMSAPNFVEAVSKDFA
In short: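 Frontal cortex membranes from male Wistar rats (2 rats per experiment), homogenised in pH 7.4 HEPES buffer and spun at 45,000×g. 25 μg protein incubated with 2 nM [125I]α-bungarotoxin and 10^-10 to 10^-6 M competitor in pH 7.4 Tris-HCl with Ca/Mg for 3 h at 22 °C. Nonspecific binding defined with 1 μM α-bungarotoxin. Filtered on PEI-soaked GF/C, gamma counted. IC50 read graphically, converted to Ki.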

[7] = molecular target: Neuronal acetylcholine receptor subunit alpha-7 (Homo sapiens) (UniProt P36544); assay: Agonist activity at alpha7 nAChR in human SH-SY5Y cells assessed as release of intracellular calcium at 50 nM preincubated for 20 mins with alpha7 nAChR antagonist alpha-bungarotoxin and for 1 min with alpha7 nAChR PAM PNU120596 prior to compound addition by Fluo-3 AM staining-based fluorescence spectral scanning multimode reader analysis; assay type: cell-based; in short: as §1
[8] = molecular target: Neuronal acetylcholine receptor subunit alpha-7 (Homo sapiens) (UniProt P36544); assay: Agonist activity at alpha7 nAChR in human SH-SY5Y cells assessed as increase in intracellular calcium release at 50 nM preincubated for 1 min with alpha7 nAchR PAM PNU120596 prior to compound addition by Fluo-3 AM staining-based fluorescence spectral scanning multimode reader analysis; assay type: cell-based; in short: as §2
[9] = system: SH-SY5Y; assay: Cytotoxicity against human SH-SY5Y cells assessed as cell viability at 50 nM to 5 uM incubated for 48 hrs by MTS assay; assay type: cell-based; conditions: 0.05 µM; in short: as §3
[10] = molecular target: Neuronal acetylcholine receptor subunit alpha-7 (Homo sapiens) (UniProt P36544); assay: Agonist activity at alpha7 nAChR in human SH-SY5Y cells assessed as release of intracellular calcium at 130 nM preincubated for 20 mins with alpha7 nAChR antagonist alpha-bungarotoxin and for 1 min with alpha7 nAChR PAM PNU120596 prior to compound addition by Fluo-3 AM staining-based fluorescence spectral scanning multimode reader analysis; assay type: cell-based; in short: as §1
[11] = Cytotoxicity against human SH-SY5Y cells assessed as reduction in cell viability at 13 uM incubated for 48 hrs by MTS assay relative to control; assay type: cell-based; conditions: read-out: INH; in short: as §3
[12] = system: SH-SY5Y; assay: Cytotoxicity against human SH-SY5Y cells assessed as cell viability at 0.13 to 1.3 uM incubated for 48 hrs by MTS assay; assay type: cell-based; in short: as §3
[13] = molecular target: Neuronal acetylcholine receptor subunit alpha-7 (Homo sapiens) (UniProt P36544); assay: Agonist activity at alpha7 nAChR in human SH-SY5Y cells assessed as increase in intracellular calcium release at 130 nM preincubated for 1 min with alpha7 nAchR PAM PNU120596 prior to compound addition by Fluo-3 AM staining-based fluorescence spectral scanning multimode reader analysis; assay type: cell-based; in short: as §2
[14] = molecular target: Neuronal acetylcholine receptor subunit alpha-7 (Homo sapiens) (UniProt P36544); assay: Agonist activity at alpha7 nAChR in human SH-SY5Y cells assessed as intracellular calcium release at 7 nM preincubated for 1 min with alpha7 nAchR PAM PNU120596 prior to compound addition by Fluo-3 AM staining-based fluorescence spectral scanning multimode reader analysis; assay type: cell-based; in short: as §2

Structure (SMILES): c1cc(-c2ccc(-c3cn([C@H]4CN5CCC4CC5)nn3)s2)ccc1CN1CCCCC1
- Ki [1]: 1000 nM
- Activity [2]: inactive
- Activity [3]: 80%
- Activity [4]: Non-Toxic
- Ki [5]: 560 nM

Structure (SMILES): c1cc2c(cc1-c1ccc(-c3cn([C@H]4CN5CCC4CC5)nn3)s1)OCCO2
- Ki [6]: 140 nM

Structure (SMILES): CN1CCN(Cc2ccc(-c3cccc(-c4cn([C@H]5CN6CCC5CC6)nn4)c3)cc2)CC1
- Ki [6]: 1.9 nM

Structure (SMILES): COCOCCOc1ccc(-c2ccc(-c3cn([C@H]4CN5CCC4CC5)nn3)s2)cc1
- Ki [6]: 140 nM

Structure (SMILES): c1cc(CN2CCOCC2)cc(-c2ccc(-c3cn([C@H]4CN5CCC4CC5)nn3)s2)c1
- Ki [6]: 16 nM

Structure (SMILES): OCc1ccc(-c2ccc(-c3cn([C@H]4CN5CCC4CC5)nn3)cc2)cc1
- Ki [6]: 100 to 175 nM

Structure (SMILES): OCc1ccc(-c2cccc(-c3cn([C@H]4CN5CCC4CC5)nn3)c2)cc1
- Ki [6]: 7 nM

Structure (SMILES): OC1CCN(Cc2ccc(-c3ccc(-c4cn([C@H]5CN6CCC5CC6)nn4)s3)cc2)CC1
- Ki [6]: 0.3 nM

Structure (SMILES): c1csc(-c2ccc(-c3cn([C@H]4CN5CCC4CC5)nn3)cc2)c1
- Ki [6]: 110 to 160 nM

Structure (SMILES): OCc1ccc(-c2ccc(-c3cn([C@H]4CN5CCC4CC5)nn3)cc2)s1
- Ki [6]: 120 to 200 nM

Structure (SMILES): c1cc2c(cc1-c1ccc(-c3cn([C@H]4CN5CCC4CC5)nn3)s1)CCO2
- Ki [6]: 60 nM

Structure (SMILES): FCc1ccc(-c2ccc(-c3cn([C@H]4CN5CCC4CC5)nn3)s2)cc1
- Activity [7]: inactive
- Ki [1]: > 1000 nM
- Activity [8]: Active
- Activity [9]: Non-Toxic
- Ki [5]: > 1000 nM

Structure (SMILES): c1cc(-c2ccc(CN3CCOCC3)cc2)cc(-c2cn([C@H]3CN4CCC3CC4)nn2)c1
- Ki [6]: 12.5 nM

Structure (SMILES): Fc1ccc(-c2ccc(-c3cn([C@H]4CN5CCC4CC5)nn3)cc2)cn1
- Ki [6]: > 1000 nM

Structure (SMILES): OCCc1ccc(-c2ccc(-c3cn([C@H]4CN5CCC4CC5)nn3)s2)cc1
- Ki [6]: 1.5 nM

Structure (SMILES): OCCOc1ccc(-c2ccc(-c3cn([C@H]4CN5CCC4CC5)nn3)s2)cc1
- Ki [6]: 1.7 nM

Structure (SMILES): OCc1ccc(-c2ccc(-c3cn([C@H]4CN5CCC4CC5)nn3)s2)s1
- Ki [6]: 0.8 nM

Structure (SMILES): OCc1ccc(-c2ccc(-c3cn([C@H]4CN5CCC4CC5)nn3)s2)cc1F
- Ki [6]: 12 nM

Structure (SMILES): FCCOc1ccc(-c2ccc(-c3cn([C@H]4CN5CCC4CC5)nn3)s2)cc1
- Ki [6]: 340 nM

Structure (SMILES): FCC1CCN(Cc2ccc(-c3ccc(-c4cn([C@H]5CN6CCC5CC6)nn4)s3)cc2)CC1
- Ki [6]: 1.4 nM

Structure (SMILES): OCc1ccc(-c2cccc(-c3cn([C@H]4CN5CCC4CC5)nn3)c2)s1
- Ki [6]: 0.2 nM

Structure (SMILES): FC1CCN(Cc2ccc(-c3ccc(-c4cn([C@H]5CN6CCC5CC6)nn4)s3)cc2)CC1
- Ki [6]: 2.8 nM

Structure (SMILES): CN1CCN(Cc2cccc(-c3cccc(-c4cn([C@H]5CN6CCC5CC6)nn4)c3)c2)CC1
- Ki [6]: 39 nM

Structure (SMILES): CN1CCN(Cc2cccc(-c3ccc(-c4cn([C@H]5CN6CCC5CC6)nn4)s3)c2)CC1
- Ki [6]: 16 nM

Structure (SMILES): OCc1ccc(-c2csc(-c3cn([C@H]4CN5CCC4CC5)nn3)c2)cc1
- Ki [6]: 1.5 nM

Structure (SMILES): Fc1ccc(-c2ccc(-c3cn([C@H]4CN5CCC4CC5)nn3)s2)cn1
- Ki [1]: > 1000 nM
- Activity [10]: inactive
- cytotoxicity at 48 h, 13 µM [11]: 15%
- Activity [12]: Non-Toxic
- Activity [13]: Active
- Ki [6]: 13 nM
- Ki [5]: 440 nM

Structure (SMILES): c1cc(CN2CCOCC2)cc(-c2cccc(-c3cn([C@H]4CN5CCC4CC5)nn3)c2)c1
- Ki [6]: 49 nM

Structure (SMILES): NCc1ccc(-c2ccc(-c3cn([C@H]4CN5CCC4CC5)nn3)s2)cc1
- Ki [6]: 0.3 nM

Structure (SMILES): c1cc(-c2ccc(CN3CCCCC3)cc2)cc(-c2cn([C@H]3CN4CCC3CC4)nn2)c1
- Ki [6]: 3 nM

Structure (SMILES): OCc1ccc(-c2cccc(-c3cn([C@H]4CN5CCC4CC5)nn3)c2)cc1F
- Ki [6]: 18 nM

Structure (SMILES): Fc1ccc(-c2csc(-c3cn([C@H]4CN5CCC4CC5)nn3)c2)cn1
- Ki [6]: 31 nM

Structure (SMILES): c1cc(CN2CCCCC2)cc(-c2cccc(-c3cn([C@H]4CN5CCC4CC5)nn3)c2)c1
- Ki [6]: 122 nM

Structure (SMILES): FCc1cccc(-c2ccc(-c3cn([C@H]4CN5CCC4CC5)nn3)s2)c1
- Ki [6]: 42 nM

Structure (SMILES): OCc1cccc(-c2ccc(-c3cn([C@H]4CN5CCC4CC5)nn3)s2)c1
- Activity [14]: inactive
- Ki [6]: 0.7 nM

Structure (SMILES): c1cc(CN2CCCCC2)cc(-c2ccc(-c3cn([C@H]4CN5CCC4CC5)nn3)s2)c1
- Ki [6]: 17 nM

Structure (SMILES): FCCc1ccc(-c2ccc(-c3cn([C@H]4CN5CCC4CC5)nn3)s2)cc1
- Ki [6]: 157 nM

Structure (SMILES): COC(=O)c1ccc(-c2ccc(-c3cn([C@H]4CN5CCC4CC5)nn3)s2)cc1F
- Ki [6]: 80 to 90 nM

Structure (SMILES): c1ccc(-c2ccc(-c3cn([C@H]4CN5CCC4CC5)nn3)s2)cc1
- Ki [6]: 43 nM
